Molecules are shown by their SMILES.

These results are taken from ChEMBL document CHEMBL3997832, “Development of MBRI-001, a deuterium-substituted plinabulin derivative as a potent anti-cancer agent” (Bioorg Med Chem Lett, 2017).

Series [1] has as its system Mus musculus. Put plainly: Toxicity in nude mouse xenografted with human NCI-H460 cells assessed as decrease in body weight at 10 mg/kg, iv administered every 2 days for 21 days. Details: scale not given: the % may be the effect or the level left. To be noted: in vivo. The format is organism-based. Put shortly:
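NCI-H460 lung carcinoma xenografts in nude mice, with intravenous injection every two days over 21 consecutive days (legend: Q3D7). Body weights were recorded across the administration period as a toxicity read-out. Data given as mean ± SD.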

Series [2] concerns NCI-H460. Put plainly: Antitumor activity against human NCI-H460 cells xenografted in nude mouse assessed as tumor growth inhibition at 10 mg/kg, iv administered every 2 days for 21 days relative to vehicle-treated control. The format is functional. To be noted: read-out: TGI. Put shortly:
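Nude mice bearing human NCI-H460 lung carcinoma xenografts, dosed by intravenous injection every two days for 21 consecutive days (legend states Q3D7), alongside vehicle controls. Tumor volumes were followed over the dosing period. At the end, tumors were excised and weighed, and inhibitory rates were calculated relative to vehicle. Data given as mean ± SD.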

For series [3], the system named is Mus musculus. The series is described as follows: Toxicity in nude mouse xenografted with human NCI-H460 cells assessed as decrease in body weight at 3 to 12 mg/kg, iv administered every 2 days for 21 days. To be noted: in vivo. The class given is organism-based. Put shortly: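 Nude mice bearing NCI-H460 xenografts dosed intravenously at 3, 6 or 12 mg/kg every two days for 21 days (Q3D7). Body weights recorded over the dosing period; mean ± SD.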

Series [4] can be described thus: Metabolic stability in rat plasma assessed as esterase-mediated amide bond hydrolysis at 1 uM measured up to 100 mins by LC-MS/MS analysis. To be noted: isolated protein. The format is ADME.
The subject of series [5] is NCI-H460. The series is described as follows: Antitumor activity against human NCI-H460 cells xenografted in nude mouse assessed as tumor growth inhibition at 3 mg/kg, iv administered every 2 days for 21 days relative to vehicle-treated control. To be noted: read-out: TGI. The format is functional. The gist of the method:
(§1)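 NCI-H460 xenografts in nude mice, dosed intravenously at 3, 6 or 12 mg/kg every two days for 21 consecutive days (Q3D7); docetaxel 10 mg/kg as positive control. Tumor volumes followed, tumors excised and weighed at end of dosing; inhibitory rate calculated versus vehicle group; mean ± SD.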

Series [6] in a line: Drug uptake in tumor of nude mouse xenografted with human NCI-H460 cells at 6 mg/kg, iv administered every 2 days for 21 days. To be noted: read-out: Drug uptake. The format is ADME, organism-based, Neoplasm. The gist of the method:
(§2)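 Nude mice bearing NCI-H460 xenografts given compound intravenously at 3, 6 or 12 mg/kg every two days for 21 days. Concentration in excised tumor tissue measured at end of treatment, expressed as ng/g.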

Series [7] is described as follows: Drug uptake in tumor of nude mouse xenografted with human NCI-H460 cells at 12 mg/kg, iv administered every 2 days for 21 days. The class given is ADME, organism-based, Neoplasm. To be noted: read-out: Drug uptake. Put shortly: as §2
The nature of series [8]: Elimination rate constant in Wistar rat at 5 mg/kg, iv. The format is ADME, organism-based. To be noted: in vivo. The gist of the method:
(§3)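 Wistar rats, single intravenous dose of 5 mg·kg⁻¹, n=5; plasma concentration–time profile sampled, mean ± SD. Parameters (ke, t1/2, Tmax, Cmax, AUClast, AUC0–∞, Vz, CL, MRT) derived from the plasma curve.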

A short description of series [9]: Drug uptake in tumor of nude mouse xenografted with human NCI-H460 cells at 3 mg/kg, iv administered every 2 days for 21 days. The class given is ADME, organism-based, Neoplasm. To be noted: read-out: Drug uptake. Put shortly: as §2
Series [10] deals with NCI-H446. Put plainly: Cytotoxicity against human NCI-H446 cells assessed as decrease in cell viability after 72 hrs by MTT assay. The class given is functional, cell-based. To be noted: NCI-H446, 72 h.
Series [11] in a line: Metabolic stability in rat liver microsomes assessed as esterase-mediated amide bond hydrolysis at 2 uM measured up to 150 mins by LC-MS/MS analysis. The format is ADME. To be noted: 2.5 h.
Series [12] can be described thus: AUClast in Wistar rat at 5 mg/kg, iv. The format is ADME, organism-based. Details: dose 5 mg/kg, route intravenous, time 0 - last. To be noted: in vivo. Put shortly:
as §3

A short description of series [13]: Observed clearance in Wistar rat at 5 mg/kg, iv. The format is ADME, organism-based. To be noted: in vivo. The gist of the method: as §3
In series [14] the test system is NCI-H460. Put plainly: Antitumor activity against human NCI-H460 cells xenografted in nude mouse assessed as tumor growth inhibition at 12 mg/kg, iv administered every 2 days for 21 days relative to vehicle-treated control. The class given is functional. To be noted: read-out: TGI. The gist of the method: as §1
Series [15] can be described thus: Tmax in Wistar rat at 5 mg/kg, iv. To be noted: in vivo. The format is ADME, organism-based. Put shortly: as §3
For series [16], the system named is NCI-H460. Put plainly: Cytotoxicity against human NCI-H460 cells assessed as decrease in cell viability after 72 hrs by MTT assay. The format is functional, cell-based. To be noted: NCI-H460, 72 h.
Series [17] has as its system NCI-H460. The series is described as follows: Antitumor activity against human NCI-H460 cells xenografted in nude mouse assessed as tumor growth inhibition at 6 mg/kg, iv administered every 2 days for 21 days relative to vehicle-treated control. The format is functional. To be noted: read-out: TGI. The gist of the method:
as §1

Series [18] is described as follows: Half life in Wistar rat at 5 mg/kg, iv. The class given is ADME, organism-based. To be noted: in vivo. The gist of the method:
as §3

Series [19] can be described thus: Observed apparent volume of distribution in Wistar rat at 5 mg/kg, iv. To be noted: in vivo, read-out: Vz. The class given is ADME, organism-based. Put shortly:
as §3

A short description of series [20]: Observed AUC (0 to infinity) in Wistar rat at 5 mg/kg, iv. The format is ADME, organism-based. Details: dose 5 mg/kg, time infinity, route intravenous. To be noted: in vivo. The gist of the method:
as §3

Series [21] can be described thus: MRTlast in Wistar rat at 5 mg/kg, iv. The format is ADME, organism-based. To be noted: in vivo. Put shortly: as §3
The test system of series [22] is Jurkat. The series is described as follows: Cytotoxicity against human Jurkat cells assessed as decrease in cell viability after 72 hrs by MTT assay. The format is functional, cell-based.
A short description of series [23]: Cmax in Wistar rat at 5 mg/kg, iv. The format is ADME, organism-based. Details: dose 5 mg/kg, route intravenous. To be noted: in vivo. Put shortly: as §3
Series [24] relates to NCI-H460. The series is described as follows: Antitumor activity against human NCI-H460 cells xenografted in iv dosed nude mouse assessed as tumor growth inhibition administered every 2 days for 21 days. To be noted: tested as the 2H-labelled form. The format is functional, organism-based. Put shortly: as §1

For the compound `CC(=O)O[C@@]12CO[C@@H]1C[C@H](O)[C@@]1(C)C(=O)[C@H](O)C3=C(C)[C@@H](OC(=O)[C@H](O)[C@@H](NC(=O)OC(C)(C)C)c4ccccc4)C[C@@](O)([C@@H](OC(=O)c4ccccc4)[C@H]21)C3(C)C` [DOCETAXEL ANHYDROUS], in series [1], the Activity came to 18.3%. For the same compound, the inhibition in vivo at 10 mg/kg in series [2] came to 40%.

On to `[2H]/C(c1nc[nH]c1C(C)(C)C)=c1/[nH]c(=O)/c(=C/c2ccccc2)[nH]c1=O`, for which, in series [3], the Activity entry was “Non-Toxic”. For the same compound, the Stability result in series [4] and in [11] was “Stable” each time. Moreover, in series [5], the inhibition in vivo at 3 mg/kg was 28.8%. The values for the concentration at 21 days in series [6], in series [7] and in [9] were 809 ng/g, 2490 ng/g and 316 ng/g, respectively. Further, the k el in [8] was 0.000139 s⁻¹. Besides, the IC50 in series [10] came out at 22 nM; in series [16], 33.2 nM; in [22], 4.3 nM. In series [12], the AUC(0-t) was 1520 ng·h/mL. In [13], the clearance is 58.8 mL/min/kg. In addition, in [14], the inhibition in vivo at 12 mg/kg is 48%. The time to peak (Tmax) in series [15] was determined as 1.2 min. Moreover, in [17], the inhibition in vivo at 6 mg/kg came out at 44.8%. Besides, the half-life in [18] is 88.2 min. Besides, the Vd in series [19] amounted to 7.72 L/kg. The same compound returned an AUC(0-inf) in [20] of 1520 ng·h/mL. The same compound yielded an MRT last in series [21] of 101 min. This compound gave a Cmax in series [23] of 7280 ng/mL.

On to `CC(C)(C)c1[nH]cnc1/C=c1\[nH]c(=O)/c(=C/c2ccccc2)[nH]c1=O` [PLINABULIN], for which the Stability entry in [4] and in [11] was “Stable” each time. Further, the k el in [8] is 0.000189 s⁻¹. The IC50 in series [10] amounted to 44.2 nM; in [16] it was 33.9 nM; in [22] it was 3.3 nM. This compound also returned an AUC(0-t) in series [12] of 721 ng·h/mL. For the same compound, in [13], the clearance is 121 mL/min/kg. The Tmax in series [15] was 1.2 min. In [18], this compound showed a half-life of 67.8 min. Further, the Vd in series [19] was 11.4 L/kg. In [24], the TGI result was “Dose-dependent effect”. Moreover, the AUC(0-inf) in [20] is 723 ng·h/mL. The MRT last in [21] worked out at 30 min. The compound also showed a Cmax in [23] of 5040 ng/mL.
